# Laboratory results from ChEMBL document CHEMBL1250461, “Synthesis, binding and bioactivity of gamma-methylene gamma-lactam ecdysone receptor ligands: advantages of QSAR models for flexible receptors” (Bioorg Med Chem, 2010).
# Target: T1, Ecdysone receptor (Lucilia cuprina, UniProt O18531)
# T1 sequence (O18531 whole entry): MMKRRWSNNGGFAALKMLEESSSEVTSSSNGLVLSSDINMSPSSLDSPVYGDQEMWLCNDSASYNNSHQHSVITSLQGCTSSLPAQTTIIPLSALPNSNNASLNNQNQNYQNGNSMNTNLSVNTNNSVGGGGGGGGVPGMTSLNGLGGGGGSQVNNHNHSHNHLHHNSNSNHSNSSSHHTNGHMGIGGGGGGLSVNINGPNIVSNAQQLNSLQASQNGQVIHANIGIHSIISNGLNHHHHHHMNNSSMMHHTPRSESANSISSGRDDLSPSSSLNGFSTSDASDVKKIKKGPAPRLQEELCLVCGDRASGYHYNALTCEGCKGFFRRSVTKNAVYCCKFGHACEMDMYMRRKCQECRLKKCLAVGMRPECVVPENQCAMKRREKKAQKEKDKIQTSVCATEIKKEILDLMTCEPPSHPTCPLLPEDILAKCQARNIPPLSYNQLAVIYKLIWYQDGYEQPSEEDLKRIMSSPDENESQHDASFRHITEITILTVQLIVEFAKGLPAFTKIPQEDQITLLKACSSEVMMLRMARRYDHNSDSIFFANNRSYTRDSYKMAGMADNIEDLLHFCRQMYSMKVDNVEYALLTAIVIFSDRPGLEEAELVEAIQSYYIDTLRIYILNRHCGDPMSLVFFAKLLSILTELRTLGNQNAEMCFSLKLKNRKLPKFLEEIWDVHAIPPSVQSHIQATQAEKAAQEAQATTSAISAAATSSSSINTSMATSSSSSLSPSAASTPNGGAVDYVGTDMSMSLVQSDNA
# Experiment: Binding affinity to Lucilia cuprina recombinant ecdysone receptor ligand binding domain after 3 hrs by fluorescence polarization assay
# How it was run: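 L. cuprina EcR_DEF/USP_DEF LBD heterodimer, baculovirus co-expressed and IMAC-purified, used at 1.14 mg/mL. Fluorescence polarisation competition against 36 nM fluorescein–inokosterone A conjugate, with 0.5 mg/mL BSA and 3% v/v DMSO in 50 mM sodium phosphate/100 mM NaCl, pH 7.4. Test range 3 nM–3 mM final. Overnight at 4 °C, then 3 h re-equilibration at room temperature, mP read. Triplicate on one plate; IC50 from mean.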
row,Compound,IC50 [µM]
1,C=C1C(c2ccccc2)=C(C#N)C(=O)N1c1c(C)cccc1C(C)C,55
2,C=C1C(CCCC)=C(C#N)C(=O)N1c1c(C)cccc1CC,33

# Other lines, results leading:
row,IC50 [µM],Compound
1,42,C=C1C(C(C)C)=C(C#N)C(=O)N1c1ccc(Cl)cc1C(C)(C)C
2,12.5,C=C1C(CCCC)=C(C#N)C(=O)N1c1cc(Cl)ccc1C
3,56,C=C1C(CCCC)=C(C#N)C(=O)N1c1c(C)cccc1Cl
4,7.25,C=C1C(CC)=C(C#N)C(=O)N1c1cc(Cl)c(Cl)cc1Cl
5,5.5,C=C1C(CCCC)=C(C#N)C(=O)N1c1cc(Cl)ccc1C(C)(C)C

# Target: not listed separately
# Experiment: Binding affinity to Bovicola ovis recombinant ecdysone receptor ligand binding domain after 3 hrs by fluorescence polarization assay
# How it was run: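 B. ovis EcR_DEF/USP_DEF LBD heterodimer, co-expressed from baculovirus and purified by IMAC (2.51 mg/mL final). Competes with 36 nM fluorescein–inokosterone A conjugate in 50 mM sodium phosphate, 100 mM NaCl, pH 7.4 with 0.5 mg/mL BSA and 3% v/v DMSO. Compound range 3 nM–3 mM final. Incubated overnight at 4 °C, then 3 h at room temperature before polarisation (mP) read. Triplicate; IC50 from mean.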
row,Compound,IC50 [µM]
1,C=C1C(C)=C(C#N)C(=O)N1c1c(C)cc(Cl)cc1Cl,55
2,C=C1C(C)=C(C#N)C(=O)N1C1CCCC1,85
3,C=C1C(C)=C(C(C)=O)C(=O)N1c1cc(Cl)c(Cl)cc1Cl,45
4,C=C1C(c2ccccc2)=C(C#N)C(=O)N1c1c(C)cccc1C(C)C,43
5,C=C1C(CC(C)C)=C(C#N)C(=O)N1c1c(Cl)c(Cl)cc(Cl)c1Cl,45
6,C=C1C(CC)=C(C#N)C(=O)N1c1c(C)cccc1C(C)C,45
7,C=C1C(C(C)C)=C(C#N)C(=O)N1c1c(C)cc(C)cc1C,55
8,C=C1C(C)=C(C#N)C(=O)N1c1c(C)cc(Cl)cc1C,48
9,C=C1C(C)=C(C#N)C(=O)N1c1ccc(N(C)C)cc1,150
10,C=C1C(C)=C(C#N)C(=O)N1Cc1ccccc1Cl,37.5
11,C=C1C(C)=C(C#N)C(=O)N1c1ccccc1Cl,55
12,C=C1C(CC)=C(C#N)C(=O)N1c1c(Cl)cc(Cl)cc1Cl,160
13,C=C1C(CCC)=C(C#N)C(=O)N1c1c(C)cccc1CC,48
14,C=C1C(CC)=C(C#N)C(=O)N1c1c(C)cccc1CC,80
15,C=C1C(C)=C(C#N)C(=O)N1c1c(C)cc(C)cc1C,68
16,C=C1C(C)=C(C#N)C(=O)N1C1CCCCC1,50
17,C=C1C(C)=C(C#N)C(=O)N1c1ncc(Cl)cc1Cl,45
18,C=C1C(C)=C(C#N)C(=O)N1c1ccccc1C,80
19,C=C1C(C)=C(C(=O)c2ccccc2)C(=O)N1c1c(C)cc(C)cc1C,44
20,C=C1C(C)=C(C#N)C(=O)N1c1cc(Cl)ccc1O,92.5
21,C=C1C(C)=C(C#N)C(=O)N1c1ccc(Cl)cn1,95
22,C=C1C(C)=C(C#N)C(=O)N1c1ccc2c(c1)OCO2,67.5
23,C=C1C(C)=C(C(=O)c2ccccc2)C(=O)N1c1c(C)cccc1C(C)C,58
24,C=C1C(CCCC)=C(C#N)C(=O)N1c1c(C)cccc1CC,46
25,C=C1C(C)=C(C#N)C(=O)N1c1ccccc1OCC,350
26,C=C1C(CCCC)=C(C#N)C(=O)N1c1c(C)cccc1C,35

row,Compound,IC50 [µM]
1,COc1cc(OC)cc(N2C(=O)C(C#N)=C(C)/C2=C/C(C)C)c1,65
2,C=C1C(C)=C(C(=O)c2ccccc2)C(=O)N1c1c(C(C)C)cccc1C(C)C,2250
3,C=C1C(C)=C(C#N)C(=O)N1c1c(C)cccc1[N+](=O)[O-],160
4,C=C1C(C)=C(C#N)C(=O)N1c1cc([N+](=O)[O-])ccc1OC,55
5,C=C1C(C)=C(C#N)C(=O)N1c1c(C)cccc1C(C)(C)C,160
6,C=C1C(C)=C(C#N)C(=O)N1c1ccc(NC(C)=O)cc1,575
7,C=C1C(C)=C(C#N)C(=O)N1c1ccccc1Br,37.5
8,C=C1C(C)=C(C#N)C(=O)N1c1ccc(N(C)C(C)=O)cc1,400
9,C=C1C(C)=C(C#N)C(=O)N1C1CC2CCC1C2 (stereo not drawn),48
10,C=C1C(C)=C(C#N)C(=O)N1c1c(CC)cccc1C(C)(C)C,150
11,C=C1C(CC)=C(C#N)C(=O)N1c1ccccc1C(C)(C)C,40
12,CCC/C=C1\C(C)=C(C#N)C(=O)N1c1c(C(C)(C)C)ccc(Cl)c1C,2300
13,C=C1C(CC)=C(C#N)C(=O)N1NC(=O)c1ccc(Cl)cc1,72.5
14,C=C1C(C)=C(C#N)C(=O)N1C1CCCC(C)C1C (stereo not drawn),250
15,C=C1C(C)=C(C#N)C(=O)N1c1ccc(F)cc1F,90
16,C=C1C(CCCC)=C(C#N)C(=O)N1c1c(C)cccc1[N+](=O)[O-],71
17,C=C1C(C)=C(C#N)C(=O)N1c1c(C)cc(C)cc1C(F)(C(F)(F)F)C(F)(F)F,160
18,CN(C(=O)C1CCCCC1)N1C(=O)C(C#N)=C2CCCC=C21,88
19,C=C1C(C)=C(C#N)C(=O)N1c1cc(Cl)ccc1OC(=O)CC,55
20,C=C1C(C)=C(C#N)C(=O)N1c1cc(Cl)ccc1OC,650
21,C=C1C(C)=C(C#N)C(=O)N1c1nccs1,90
22,C=C1C(C)=C(C#N)C(=O)N1c1ccc(OC)cc1OC,150
23,C=C1C(C)=C(C#N)C(=O)N1c1ccccc1OC(F)(F)F,45
24,C=C1C(C)=C(C#N)C(=O)N1c1ccc(-c2ccccc2)cc1,35
25,C/C=C1\C(C)=C(C#N)C(=O)N1c1c(Cl)cc(Cl)cc1Cl (mixture of isomers),85

# Stronger by IC50, values ahead:
row,IC50 [µM],Compound
1,27.5,C=C1C(CCC)=C(C#N)C(=O)N1C1CCCCC1
2,26,C=C1C(C)=C(C#N)C(=O)N1C1CCCc2ccccc21 (stereo not drawn)
3,26,C=C1C(C)=C(C#N)C(=O)N1c1cnc2ccccc2c1
4,26,C=C1C(CC)=C(C#N)C(=O)N1c1ccccc1OC(F)(F)F
5,25,C=C1C(C)=C(C#N)C(=O)N1c1cccc(SC)c1
6,25,C=C1C(C)=C(C#N)C(=O)N1c1ccccc1-c1ccccc1
7,25,C=C1C(C)=C(C#N)C(=O)N1c1ccccc1Oc1ccccc1
8,22.5,C=C1C(C)=C(C#N)C(=O)N1c1cccc(Cl)c1Cl
9,22.5,C=C1C(C)=C(C#N)C(=O)N1c1ccccc1C(C)C
10,22.5,C=C1C(C)=C(C#N)C(=O)N1c1ccccc1Cc1ccccc1
11,22,C=C1C(C)=C(C#N)C(=O)N1c1cccc(C(F)(F)F)c1
12,22,C=C1C(CCCCCCCC)=C(C#N)C(=O)N1c1c(C)cc(C)cc1C
13,21,C=C1C(CCCC)=C(C#N)C(=O)N1c1cc(OC)c(OC)c(OC)c1
14,20.3,C=C1C(CCCC)=C(C#N)C(=O)N1c1c(C)cccc1C(C)C
15,20,C=C1C(C)=C(C#N)C(=O)N1c1c(C)cc(Cl)cc1C(C)C
16,20,C=C1C(C)=C(C#N)C(=O)N1c1ccc(F)c([N+](=O)[O-])c1
17,19,C=C1C(C)=C(C#N)C(=O)N1c1cccc(Cl)c1
18,18,C=C1C(C)=C(C(=O)c2ccccc2)C(=O)N1c1cc(C(F)(F)F)ccc1Cl
19,18,C=C1C(C)=C(C#N)C(=O)N1c1cccc(Oc2ccccc2)c1
20,17.5,C=C1C(C)=C(C#N)C(=O)N1c1ccccc1C(C)(C)C
21,17.5,C=C1C(CCCC)=C(C#N)C(=O)N1c1c(C)cc(Cl)cc1C(C)C
22,17.5,C=C1C(CC)=C(C#N)C(=O)N1c1cccc(Cl)c1Cl
23,16,C=C1C(C)=C(C(=O)C(C)C)C(=O)N1c1cc(Cl)c(Cl)cc1Cl

row,IC50 [µM],Compound
1,15,C=C1C(C)=C(C#N)C(=O)N1c1ccc(Cl)c(Cl)c1Cl
2,15,C=C1C(C)=C(C#N)C(=O)N1c1ccc(Cl)c2ccccc12
3,15,C=C1C(CCCC)=C(C#N)C(=O)N1c1ccccc1OC(F)(F)F
4,15,C=C1C(CC)=C(C#N)C(=O)N1c1cccc(Cl)c1C
5,12.5,C=C1C(c2ccccc2)=C(C#N)C(=O)N1c1cc(C)ccc1F
6,12.5,C=C1C(C)=C(C#N)C(=O)N1c1cc(Cl)ccc1Cl
7,11,C=C1C(C)=C(C(=O)OCC)C(=O)N1c1cc(Cl)c(Cl)cc1Cl
8,11,C=C1C(CC(C)C)=C(C#N)C(=O)N1c1ccccc1C
9,11,C=C1C(C(C)C)=C(C#N)C(=O)N1c1c(C)cc(Cl)cc1C
10,11,C=C1C(CCCC)=C(C#N)C(=O)N1c1c(C)cc(C)cc1C
11,11,C=C1C(C)=C(C#N)C(=O)N1c1ccccc1OC
12,10.5,C=C1C(CCC)=C(C#N)C(=O)N1c1c(C)cccc1C(C)C
13,9,C=C1C(C)=C(C(=O)c2ccccc2)C(=O)N1c1cc(Cl)c(Cl)cc1Cl
14,8.5,C=C1C(c2ccccc2)=C(C#N)C(=O)N1c1cc(Cl)ccc1Cl
15,7,C=C1C(C)=C(C#N)C(=O)N1c1cc(Cl)c(Cl)cc1Cl
16,6.8,C=C1C(CC(C)C)=C(C#N)C(=O)N1c1cc(Cl)ccc1Cl
17,6.5,C=C1C(C(C)C)=C(C#N)C(=O)N1c1ccc(Cl)cc1C(C)(C)C
18,6,C=C1C(CCCC)=C(C#N)C(=O)N1c1cc(Cl)ccc1C
19,6,C=C1C(CCCC)=C(C#N)C(=O)N1c1c(C)cccc1Cl
20,5.5,C=C1C(CC)=C(C#N)C(=O)N1c1cc(Cl)c(Cl)cc1Cl
21,4.5,C=C1C(C)=C(C#N)C(=O)N1c1cc(C(F)(F)F)ccc1C(F)(F)F
22,4,C=C1C(CCCC)=C(C#N)C(=O)N1c1cc(Cl)ccc1C(C)(C)C
